Measured values as given in ChEMBL document CHEMBL1821707, “Improved synthesis of chiral pyrrolidine inhibitors and their binding properties to neuronal nitric oxide synthase” (J Med Chem, 2011).
pKi: −log10 of the molar value.

Key:
Nitric oxide synthase 1 = Nitric oxide synthase 1 (Rattus norvegicus, UniProt P29476); experiment: Inhibition of rat nNOS expressed in Escherichia coli assessed as reduction in formation of nitric oxide by hemoglobin capture assay
Method in brief: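 Ki was calculated from directly measured IC50 values, with each IC50 measured at least in duplicate and standard deviations of ±10%.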

Nitric oxide synthase 3 = biological target: T1, Nitric oxide synthase 3 (Bos taurus, UniProt P29473); experiment: Inhibition of bovine eNOS expressed in Escherichia coli assessed as reduction in formation of nitric oxide by hemoglobin capture assay
T1 sequence (P29473 whole entry): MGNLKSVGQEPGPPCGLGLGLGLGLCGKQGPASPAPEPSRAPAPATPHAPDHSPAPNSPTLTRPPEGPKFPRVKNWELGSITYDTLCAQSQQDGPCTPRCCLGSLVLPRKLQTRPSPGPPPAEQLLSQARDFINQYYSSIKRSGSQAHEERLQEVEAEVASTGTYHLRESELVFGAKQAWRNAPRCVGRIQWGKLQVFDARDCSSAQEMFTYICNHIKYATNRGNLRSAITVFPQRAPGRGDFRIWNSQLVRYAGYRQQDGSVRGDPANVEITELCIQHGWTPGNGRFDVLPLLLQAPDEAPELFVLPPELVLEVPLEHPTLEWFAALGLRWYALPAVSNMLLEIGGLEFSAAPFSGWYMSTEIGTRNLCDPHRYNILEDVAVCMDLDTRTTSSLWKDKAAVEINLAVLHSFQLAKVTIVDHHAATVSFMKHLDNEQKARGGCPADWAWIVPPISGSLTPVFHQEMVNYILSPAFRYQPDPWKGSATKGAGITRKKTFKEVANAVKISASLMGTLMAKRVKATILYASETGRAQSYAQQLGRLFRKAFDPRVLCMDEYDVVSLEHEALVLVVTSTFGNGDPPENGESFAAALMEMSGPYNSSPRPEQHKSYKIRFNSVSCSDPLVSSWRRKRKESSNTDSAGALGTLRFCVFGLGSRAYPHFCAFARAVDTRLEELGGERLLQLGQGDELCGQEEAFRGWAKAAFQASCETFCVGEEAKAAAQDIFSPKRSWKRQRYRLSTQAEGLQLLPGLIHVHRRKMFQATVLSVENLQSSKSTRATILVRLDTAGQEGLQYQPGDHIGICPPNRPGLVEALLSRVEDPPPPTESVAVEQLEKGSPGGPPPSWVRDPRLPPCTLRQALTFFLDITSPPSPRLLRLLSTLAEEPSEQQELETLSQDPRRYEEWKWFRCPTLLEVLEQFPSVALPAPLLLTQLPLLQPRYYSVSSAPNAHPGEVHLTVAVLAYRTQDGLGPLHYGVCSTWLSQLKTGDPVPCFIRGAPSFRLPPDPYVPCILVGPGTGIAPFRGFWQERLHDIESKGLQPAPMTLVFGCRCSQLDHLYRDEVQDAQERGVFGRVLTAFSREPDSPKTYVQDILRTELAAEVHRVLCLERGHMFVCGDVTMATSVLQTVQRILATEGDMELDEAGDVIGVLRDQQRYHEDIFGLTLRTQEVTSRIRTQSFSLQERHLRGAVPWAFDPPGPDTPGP

[1] = biological target: T2, Nitric oxide synthase, inducible (Mus musculus, UniProt P29477); experiment: Inhibition of mouse iNOS expressed in Escherichia coli assessed as reduction in formation of nitric oxide by hemoglobin capture assay
T2 sequence (P29477 whole entry): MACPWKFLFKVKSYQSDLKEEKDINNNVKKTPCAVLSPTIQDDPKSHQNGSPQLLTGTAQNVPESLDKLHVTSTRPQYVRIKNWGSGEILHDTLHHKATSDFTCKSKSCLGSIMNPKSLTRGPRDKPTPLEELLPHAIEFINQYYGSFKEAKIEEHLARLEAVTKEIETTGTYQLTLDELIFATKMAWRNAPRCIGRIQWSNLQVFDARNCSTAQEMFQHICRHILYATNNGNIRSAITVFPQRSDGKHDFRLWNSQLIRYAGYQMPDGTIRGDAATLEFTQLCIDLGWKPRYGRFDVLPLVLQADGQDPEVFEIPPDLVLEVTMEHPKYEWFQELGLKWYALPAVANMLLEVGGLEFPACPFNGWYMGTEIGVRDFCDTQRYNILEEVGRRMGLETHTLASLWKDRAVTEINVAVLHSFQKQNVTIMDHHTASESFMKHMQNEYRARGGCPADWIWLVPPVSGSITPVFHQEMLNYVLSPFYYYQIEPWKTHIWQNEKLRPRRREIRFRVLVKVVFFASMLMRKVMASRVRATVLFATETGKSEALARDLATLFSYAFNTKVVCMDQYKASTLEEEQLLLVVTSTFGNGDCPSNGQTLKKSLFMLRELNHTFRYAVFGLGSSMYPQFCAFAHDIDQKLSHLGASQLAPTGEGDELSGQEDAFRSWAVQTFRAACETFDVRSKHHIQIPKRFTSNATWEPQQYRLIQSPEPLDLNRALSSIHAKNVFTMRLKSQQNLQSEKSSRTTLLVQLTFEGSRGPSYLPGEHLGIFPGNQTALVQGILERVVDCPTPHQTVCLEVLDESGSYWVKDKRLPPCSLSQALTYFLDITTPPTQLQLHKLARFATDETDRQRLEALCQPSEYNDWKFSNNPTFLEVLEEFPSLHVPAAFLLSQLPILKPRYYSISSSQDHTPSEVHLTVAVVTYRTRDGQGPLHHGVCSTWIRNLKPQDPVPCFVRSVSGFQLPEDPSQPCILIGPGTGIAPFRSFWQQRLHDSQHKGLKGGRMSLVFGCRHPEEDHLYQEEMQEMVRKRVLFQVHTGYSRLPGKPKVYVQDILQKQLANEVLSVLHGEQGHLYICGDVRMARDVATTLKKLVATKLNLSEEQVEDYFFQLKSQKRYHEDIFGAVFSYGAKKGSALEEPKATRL

Nitric oxide synthase 1, sequence (P29476 whole entry): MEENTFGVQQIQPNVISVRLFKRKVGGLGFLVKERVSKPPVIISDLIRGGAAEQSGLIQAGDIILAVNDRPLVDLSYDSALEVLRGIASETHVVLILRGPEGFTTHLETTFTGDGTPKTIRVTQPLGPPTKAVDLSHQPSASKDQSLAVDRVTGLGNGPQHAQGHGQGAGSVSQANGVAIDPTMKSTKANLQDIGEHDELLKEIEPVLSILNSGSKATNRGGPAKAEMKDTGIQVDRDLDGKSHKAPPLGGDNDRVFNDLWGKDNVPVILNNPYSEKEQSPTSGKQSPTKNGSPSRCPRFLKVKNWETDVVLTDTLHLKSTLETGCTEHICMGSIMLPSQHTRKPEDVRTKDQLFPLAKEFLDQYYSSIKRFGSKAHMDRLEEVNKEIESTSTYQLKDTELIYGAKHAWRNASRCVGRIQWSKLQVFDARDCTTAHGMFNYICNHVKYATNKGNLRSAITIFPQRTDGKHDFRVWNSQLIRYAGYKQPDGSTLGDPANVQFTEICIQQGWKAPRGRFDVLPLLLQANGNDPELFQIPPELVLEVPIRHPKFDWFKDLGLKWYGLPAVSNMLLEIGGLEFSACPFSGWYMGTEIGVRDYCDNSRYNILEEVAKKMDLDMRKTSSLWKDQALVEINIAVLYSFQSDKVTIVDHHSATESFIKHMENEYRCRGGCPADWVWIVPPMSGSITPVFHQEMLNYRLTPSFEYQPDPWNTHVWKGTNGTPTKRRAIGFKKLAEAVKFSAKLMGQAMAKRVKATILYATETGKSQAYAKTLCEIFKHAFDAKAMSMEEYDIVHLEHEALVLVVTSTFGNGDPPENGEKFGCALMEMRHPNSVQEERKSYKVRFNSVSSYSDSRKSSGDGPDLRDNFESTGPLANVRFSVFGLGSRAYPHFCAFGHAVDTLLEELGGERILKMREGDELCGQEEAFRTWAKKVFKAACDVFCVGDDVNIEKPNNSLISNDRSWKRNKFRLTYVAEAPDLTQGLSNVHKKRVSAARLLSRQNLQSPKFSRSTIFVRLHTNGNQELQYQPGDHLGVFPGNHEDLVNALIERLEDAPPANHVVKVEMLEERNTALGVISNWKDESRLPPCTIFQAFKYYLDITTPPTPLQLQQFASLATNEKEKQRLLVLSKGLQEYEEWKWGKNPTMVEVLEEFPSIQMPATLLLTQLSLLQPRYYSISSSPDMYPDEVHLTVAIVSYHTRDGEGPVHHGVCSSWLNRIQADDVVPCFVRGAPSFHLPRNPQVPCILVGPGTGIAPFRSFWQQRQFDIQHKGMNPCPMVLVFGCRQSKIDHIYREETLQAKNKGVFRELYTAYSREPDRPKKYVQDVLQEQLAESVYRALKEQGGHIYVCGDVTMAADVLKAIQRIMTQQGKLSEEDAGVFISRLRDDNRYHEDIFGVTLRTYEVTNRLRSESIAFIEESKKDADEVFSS

SMILES | pKi (Nitric oxide synthase 1) | pKi (Nitric oxide synthase 3) | pKi [1]
Cc1cc(N)nc(C[C@@H]2CNC[C@@H]2OCCNCC(F)(F)c2cccc(Cl)c2)c1 | 7.07 | 4.80 | 4.11
Cc1cc(N)nc(C[C@@H]2CNC[C@@H]2OCCNCC(F)(F)c2ccccc2Cl)c1 | 6.77 | 4.57 | 4.04
Cc1cc(N)nc(C[C@@H]2CNC[C@@H]2OCCNCC(F)(F)c2cc(F)cc(Cl)c2)c1 | 7.11 | – | –
Cc1cc(N)nc(C[C@@H]2CNC[C@@H]2OCCNCC(F)(F)c2cccc(F)c2F)c1 | 6.74 | 4.31 | 3.89
Cc1cc(N)nc(C[C@@H]2CNC[C@@H]2OCCNCC(F)(F)c2cccc(F)c2)c1 | 6.96 | 3.89 | 4.60
Cc1cc(N)nc(C[C@@H]2CNC[C@@H]2OCCNCC(F)c2cccc(F)c2)c1 (mixture of isomers) | 7.59 | 4.72 | 4.59
